Shown are actives, neighbours in structure and some others; about 3.8% of the full set was active somewhere.
KCNQ1 pot: potentiators or activators of KCNQ1 channel, primary screen, cell-based, thallium flux, high-throughput | CHO-K1 KCNQ1, thallium flux FluxOR fluorescence; active compounds read high | Potassium voltage-gated channel subfamily KQT member 1 (Homo sapiens), P51787 | 310,000 tested, 0.35% active | B-score at 10 µM;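 active = fluorescence ratio B-score, a plate-corrected score, at least three library SD, with initial intensity B-score within 5 SD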
Target sequence (P51787 whole entry, looked up): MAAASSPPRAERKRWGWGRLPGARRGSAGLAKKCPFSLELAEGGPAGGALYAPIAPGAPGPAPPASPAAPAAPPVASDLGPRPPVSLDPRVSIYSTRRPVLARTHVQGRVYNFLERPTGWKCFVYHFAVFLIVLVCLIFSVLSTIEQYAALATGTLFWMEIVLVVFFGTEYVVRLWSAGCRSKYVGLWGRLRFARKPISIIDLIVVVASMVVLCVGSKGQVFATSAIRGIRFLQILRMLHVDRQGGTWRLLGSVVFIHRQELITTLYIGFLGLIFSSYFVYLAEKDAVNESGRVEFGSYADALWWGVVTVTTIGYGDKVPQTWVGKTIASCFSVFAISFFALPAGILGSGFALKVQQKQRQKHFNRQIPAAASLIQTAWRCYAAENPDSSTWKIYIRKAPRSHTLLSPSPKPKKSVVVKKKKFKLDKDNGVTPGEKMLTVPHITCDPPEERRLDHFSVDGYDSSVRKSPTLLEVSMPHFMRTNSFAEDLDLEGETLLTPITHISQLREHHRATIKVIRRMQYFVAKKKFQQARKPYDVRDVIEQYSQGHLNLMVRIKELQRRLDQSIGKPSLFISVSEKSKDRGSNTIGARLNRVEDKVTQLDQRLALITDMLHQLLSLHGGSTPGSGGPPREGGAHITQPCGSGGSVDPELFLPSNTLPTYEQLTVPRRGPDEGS
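Material: CHO-K1 cells stably expressing KCNQ1. Medium: assay buffer for compound exposure, DMSO matched across wells. Reagent: K+/Tl+ depolarizing stimulus. Compound dosing: single-concentration screen. Times: 37 °C overnight plating, 90-min dark dye load, 20-min compound pretreatment. Technique: FluxOR Tl+ flux fluorescence.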
KCNK3 block: human KCNK3 channel inhibitors, primary screen, CHO cells, FluxOR thallium flux, B-score; B-score at 10 µM; FluxOR fluorescence; active compounds read low; 340,000 tested, 0.84% active; Potassium channel subfamily K member 3 (Homo sapiens), O14649;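 active = B-score under library mean minus 4 SD, starting fluorescence ratio at most library mean plus 5 SD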;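 note: more negative B-score means stronger inhibition of thallium flux through KCNK3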
KCNK9 inh: KCNK9 potassium channel inhibitors, primary screen, HEK293 cells, thallium flux; FluxOR thallium flux fluorescence; active compounds read low; B-score at 10 µM; 310,000 tested, 1.2% active;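 active = ratio B-score over 3 SD below the library mean, with starting fluorescence within 5 SD of its mean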;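 note: negative B-score means less thallium flux so channel inhibition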
hERG rescue: hERG rescue from dofetilide block, primary screen, cell-based, CHO-hERG, FluxOR thallium flux, dofetilide IC70; dofetilide IC70 present; activation (rescue from dofetilide block), less the hit threshold, % at 10 µM; 310,000 tested, 0.51% active;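 active = activation above the mean of controls blocked by dofetilide plus 5 SD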;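 note: thallium influx through hERG after potassium depolarization seen as dye fluorescence rise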
Kir21 inh: inhibitors of mouse Kir2.1 inward-rectifier potassium channel; 310,000 tested, 0.85% active; B-score at 10 µM; AID 1672, 2009; HEK293-Kir2.1, FluxOR thallium flux fluorescence; active compounds read low;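 active = fluorescence ratio B-score at or below minus 3 SD of library scores, with starting-brightness B-score within 2 SD, cut at about -4.2 in these data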;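 note: channel flux triggered by added potassium and thallium sulfate stimulus; B-score of peak minus minimum fluorescence over baseline after thallium stimulus; more negative B-score means stronger Kir2.1 block with less thallium influx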
KCNQ1 block: inhibitors of human KCNQ1 channel, primary screen, cell-based, thallium flux, high-throughput; B-score at 10 µM; 310,000 tested, 1.3% active; CHO-K1 KCNQ1, FluxOR thallium flux fluorescence; active compounds read high;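 active = compounds whose thallium flux B-score, printed positive for inhibition, exceeds three library SD while starting fluorescence stays within three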;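 note: channel opened by potassium depolarization with thallium stimulus after 20 min compound exposure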
KCNQ1 inh valid: KCNQ1 potassium channel inhibitors, confirmation, cell-based, Tl flux, duplicate. shares compounds with KCNQ1 block. KCNQ1 cell line, FluxOR thallium flux fluorescence. inhibition, % at 10 µM. 1,600 tested, 93% active;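 active = primary screen active, with duplicate mean exceeding buffer control mean plus 3 SD of buffer wells, cut at about 28% in these data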;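 note: 0% = buffer control ratio and 100% = XE991 inhibitor control ratio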
CHO Tl flux: thallium flux effects in parental CHO cells, counter-screen for KCNQ1 inhibitor project, cell-based, Tl flux; parental CHO-K1, FluxOR thallium flux fluorescence ratio; active compounds read low; zero means no signal rise above baseline; 1,600 tested, 21% active; fluorescence ratio (Tl flux) at 10 µM; shares compounds with KCNQ1 block;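 active = mean of duplicate thallium-flux fluorescence ratios in parental host cells more than 5 SD below the buffer control mean, cut at about 0.38 in these data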;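 note: ratio is peak minus minimum fluorescence divided by baseline fluorescence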
KCNQ1 APC inh: KCNQ1 channel inhibitors, confirmation, orthogonal assay, cell-based, automated electrophysiology | shares compounds with KCNQ1 block | KCNQ1-CHO cells, automated patch clamp current | calls only at 10 µM | 490 tested, 20% active | AID 624120, 2012;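 active = KCNQ1 current drop exceeding 3 SD of negative control wells, seen in both duplicate runs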;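 note: steady state current during a 2 s step from -80 to +40 mV; negative values mean current inhibition and positive values mean potentiation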
KCNQ2 spec: KCNQ2 channel inhibition, selectivity assay for KCNQ1 inhibitor project, cell-based | shares compounds with KCNQ1 block | KCNQ2 cells, FluxOR thallium flux fluorescence | inhibition, % at 10 µM | 1,600 tested, 71% active | AID 651746, 2012;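 active = mean percent inhibition of the KCNQ2 thallium signal more than 5 SD above the buffer-only control wells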;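 note: KCNQ2 expressed in CHO cells; 0% = buffer control wells and 100% = XE-991 inhibitor control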
KCNQ1-KCNE1 inh: KCNQ1/KCNE1 channel inhibition, selectivity assay for KCNQ1 inhibitor project, CHO-K1 cells, thallium flux, FluxOR; 1,600 tested, 77% active; FluxOR thallium flux fluorescence; inhibition, % at 10 µM; shares compounds with KCNQ1 block; AID 652147, 2013;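 active = mean percent inhibition of duplicate wells above the buffer-only control mean plus 3 SD of those controls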;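 note: 0% = buffer only wells and 100% = XE-991 inhibitor control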
Numbers without * were called inactive; i = inactive; x = not tested or not shown; + = active, no number.

SMILES | KCNQ1 pot | KCNK3 block | KCNK9 inh | hERG rescue | Kir21 inh | KCNQ1 block | KCNQ1 inh valid | CHO Tl flux | KCNQ2 spec | KCNQ1-KCNE1 inh | others
COc1ccc(-c2csc3ncnc(N4CCN(c5ccccc5Cl)CC4)c23)cc1 | i | i | i | -11 | 0.06 | 9* | 105* | 0.38* | 96%* | 90%*
CC(=O)Nc1ccc(NC(=O)CSc2ccc([N+](=O)[O-])cn2)cc1 | i | i | i | -8 | -0.01 | i | x | x | x | x
Cc1nc(N2CCC(C)CC2)c2c(C)c(C(=O)Nc3ccc4c(c3)OCCO4)sc2n1 | i | i | i | -10 | 0.01 | 8* | 112* | 0.42 | 120%* | 92%* | KCNQ1 APC inh=i
O=S(=O)(Nc1nc2ccccc2nc1N1CCN(c2ccccc2)CC1)c1ccc(F)cc1 | i | i | i | -6 | -0.3 | 10* | 78* | 0.39 | 69%* | 62%*
CNC(=S)Nc1ccc(C23CC4CC(CC(C4)C2)C3)cc1 | i | i | i | -9 | -0.4 | 7* | 74* | 0.47 | 65%* | 90%*
COc1cccc(C2/C(=C(\O)c3ccc4c(c3)OCCO4)C(=O)C(=O)N2CCCN2CCOCC2)c1OC (stereo not given) | i | i | i | -8 | 1.6 | i | x | x | x | x
CCCCSc1ccc2nc(-c3ccc(C#N)cc3)cn2c1 | i | i | i | -13 | 0.3 | 7* | 104* | 0.56 | 67%* | 92%* | KCNQ1 APC inh=+
COc1ccc(N2CC(C(=O)Nc3c4c(nn3-c3ccc(OC)cc3)CS(=O)(=O)C4)CC2=O)cc1 (stereo not given) | i | i | i | -9 | -0.29 | i | x | x | x | x
COc1cccc(/C=N/NC(=O)C(=O)N/N=C/c2cccc(OC)c2O)c1O | x | i | x | x | x | x | x | x | x | x
COc1ccc(CN=Cc2[nH]c3ccc(Br)c(Cl)c3c2O)cc1 | i | i | i | -17 | -3.5 | 7* | 116* | 0.37* | 111%* | 92%*
c1ccc(COc2ncnc3c2ncn3CCCN2CCN(c3ccccn3)CC2)cc1 | x | i | x | x | x | x | x | x | x | x
Oc1ccc(-c2nc3ccccc3nc2-c2ccccc2)cc1 | i | i | i | -13 | 0.64 | 7* | 84* | 0.38* | 71%* | 110%*
Cc1ccccc1C(=O)Nc1ccc2c(C#N)c3nc4ccccc4nc3n2c1 | i | i | i | -12 | -0.56 | 8* | 32* | 0.52 | 64%* | i
COc1cccc(-c2cc3nc(-c4ccccc4)cc(N4CCCC(O)C4)n3n2)c1 (stereo not given) | i | i | i | -20 | 0.83 | 9* | 85* | 0.44 | 134%* | 182%*
COc1ccccc1CNCC(O)(c1ccc(Cl)cc1)c1ccc(Cl)cc1 | i | i | i | -30 | -3.2 | i | x | x | x | x
Nc1nc(CCl)nc(N(c2ccccc2)c2ccccc2)n1 | i | i | i | -10 | 0.83 | i | x | x | x | x
Cc1c(CN2CCC(Oc3ccc(C(=O)N4CCCCC4)cc3)CC2)cnn1C | i | i | i | -11 | -1.5 | i | x | x | x | x
C/C=N\NC(=O)CNC(=O)CNC(=O)c1ccccc1 | i | i | i | -7 | 0.75 | i | x | x | x | x
CCCCc1cc(=O)oc2cc(C)cc(OCC(=O)NCc3ccncc3)c12 | i | i | i | -25 | -1.7 | i | x | x | x | x
CCOC(=O)C1=CN(Cc2ccco2)S(=O)(=O)N(C)C1CC (stereo not given) | x | i | x | x | x | x | x | x | x | x
S=C(NCc1ccco1)Nc1ccc(Cl)c(Cl)c1 | i | i | i | -18 | 0.49 | 8* | 42* | 0.57 | i | 52%*
CC(=O)c1c(C)[nH]c(C(=O)Nc2ccc(C)c(S(=O)(=O)N(C)C)c2)c1C | i | i | i | -6 | -5.3 | i | x | x | x | x
CN(C)S(=O)(=O)c1ccc(Cl)c(NC(=O)COC(=O)c2cc(-c3ccccc3)nc3ccccc23)c1 | i | i | i | -10 | 0.88 | 6* | 60* | 0.49 | 74%* | 74%*
COc1ccc(Nc2nc(-c3ccccc3)nc3ccccc23)c(OC)c1 | i | i | i | -8 | -0.02 | 11* | + | 0.41 | 108%* | i | KCNQ1 APC inh=i
COc1ccc(NC(=O)Nc2cccc([N+](=O)[O-])c2)cc1Cl | i | i | i | -10 | -0.56 | i | x | x | x | x
SMILES | KCNQ1 pot | KCNK3 block | KCNK9 inh | hERG rescue | Kir21 inh | KCNQ1 block | KCNQ1 inh valid | CHO Tl flux | KCNQ2 spec | KCNQ1-KCNE1 inh | others
COc1ccc(N2CCc3c(C)nc4c(OC)cc(OC)cc4c32)cc1 | i | -10* | i | -32 | -4.7* | 6* | 0 | 0.51 | i | i
CCCc1c(C)nc2ccc(OC)cc2c1SCCC(=O)O | i | i | i | -12 | 0.94 | i | x | x | x | x
COc1ccc(O)c(C(=O)c2cc(C#N)c(=O)n(-c3ccc(Cl)cc3)c2)c1 | i | i | i | -11 | 0.62 | i | x | x | x | x
CN(C)/C=C/C(=O)c1ccc(F)cc1F | i | i | i | 0 | -0.76 | i | x | x | x | x
NS(=O)(=O)c1cccc(NC(=O)Nc2ccc(Cl)cc2)c1 | i | i | i | -13 | 1.6 | 8* | 137* | 0.43 | 101%* | 108%* | KCNQ1 APC inh=i
O=C(CCc1nc(-c2ccccc2)no1)NC1CCCCCC1 | x | i | x | x | x | x | x | x | x | x
